pIC50: −log10 of the molar value. Activity calls are given as the source filed them. The rule behind the calls is not given here.
Key:
[1] = Cytotoxicity against human NCI-H460 cells expressing CTR5 gene assessed as reduction in cell viability measured after 72 hrs by CellTiter-Blue cell viability assay; type: functional, cell-based; settings: Homo sapiens, NCI-H460, 72 h; read-out: IC50
In short: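 Monolayer cultures in RPMI-1640 with 10% FBS at 37°C, seeded at 850 (H460 CTR5), 660 (H460 LKB1+/+) or 1780 (H322) cells/well so that the end point reaches 70–80% confluence. Treated 72h; vehicle 0.15% DMSO. CellTiter-Blue added until colour change (50–60, 80–90 or 100–120 min respectively), fluorescence read at 590 nm. IC50 by nonlinear regression; three independent experiments.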

[2] = Upregulation of LC3-2 level in human NCI-H460 cells expressing CTR5 gene at 3.5 uM measured after 24 hrs by reverse-phase protein array method relative to control; type: functional, cell-based
NCI-H460 [3] = assay: Induction of autophagy in human NCI-H460 cells expressing CTR5 gene measured after 24 hrs by microarray method; type: functional, cell-based
NCI-H460 [4] = assay: Induction of apoptosis in human NCI-H460 cells expressing CTR5 gene assessed as decrease in procaspase3 level at 4.5 uM measured after 24 hrs by Western blot analysis; type: functional; set-up: scale not given: the % may be the effect or the level left
In short: (§1)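 Cells were seeded at 3×10^5 (H460) or 4.2×10^5 (H322) per dish and treated 24h later with DMSO or a concentration series for 24h. Lysed in cold RIPA with phosphatase and protease inhibitors, then sonicated. 30 μg protein run on Bis-Tris gels and transferred to nitrocellulose or PVDF. Detection used infrared secondary antibodies on an Odyssey imager. Signal normalized to β-actin or GAPDH and to DMSO control; three independent experiments.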

NCI-H460 [5] = assay: Induction of apoptosis in human NCI-H460 cells expressing CTR5 gene assessed as downregulation of Mcl1 short isoform expression at 3 to 4.5 uM measured after 24 hrs by Western blot analysis; type: functional, cell-based; in short: as §1
NCI-H460 [6] = assay: Induction of apoptosis in human NCI-H460 cells expressing CTR5 gene assessed as increase in cleavage of procaspase7 at 3 to 5.5 uM measured after 24 hrs by Western blot analysis; type: functional, cell-based; in short: as §1
[7] = target: Serine/threonine-protein kinase mTOR (Homo sapiens) (UniProt P42345); assay: Inhibition of mTOR in human NCI-H460 cells expressing CTR5 gene assessed as decrease in S6 phosphorylation at S240/44 site by reverse-phase protein array method relative to control; type: cell-based
NCI-H322 = assay: Increase in lipidation of LC3A/B1 to LC3A/B2 in human NCI-H322 cells measured after 24 hrs by Western blot analysis; type: functional, cell-based; in short: as §1
NCI-H460 [8] = assay: Induction of autophagy in human NCI-H460 cells expressing CTR5 gene assessed as acidic vesicular organelle formation at 3 uM measured after 72 hrs by acridine orange dye based flow cytometry (reference value: 91.2%); type: functional
NCI-H460 [9] = assay: Induction of apoptosis in human NCI-H460 cells expressing CTR5 gene assessed as early apoptotic cells at 4 uM measured after 72 hrs in presence of autophagy inhibitor chloroquine by Annexin V-Cy5/propidium iodide staining-based flow cytometry (reference value: 1.8%); type: functional
NCI-H460 [10] = assay: Induction of apoptosis in human NCI-H460 cells expressing CTR5 gene assessed as increase in cleavage of procaspase8 at 3 to 4.5 uM measured after 24 hrs by Western blot analysis; type: functional, cell-based; in short: as §1
NCI-H460 [11] = assay: Induction of apoptosis in human NCI-H460 cells expressing CTR5 gene assessed as viable cells at 4 uM measured after 72 hrs in presence of autophagy inhibitor chloroquine by Annexin V-Cy5/propidium iodide staining-based flow cytometry (reference value: 94.6%); type: functional; settings: NCI-H460, 72 h, read-out: Activity
NCI-H460 [12] = assay: Induction of apoptosis in human NCI-H460 cells expressing CTR5 gene assessed as early apoptotic cells at 5 uM measured after 72 hrs by Annexin V-Cy5/propidium iodide staining-based flow cytometry (reference value: 1.7%); type: functional
NCI-H460 [13] = assay: Induction of apoptosis in human NCI-H460 cells expressing CTR5 gene assessed as necrotic cells at 4 uM measured after 72 hrs in presence of autophagy inhibitor chloroquine by Annexin V-Cy5/propidium iodide staining-based flow cytometry (reference value: 0.9%); type: functional
NCI-H460 [14] = assay: Induction of apoptosis in human NCI-H460 cells expressing CTR5 gene assessed as cleaved PARP level at 3 to 5.5 uM measured after 24 hrs by Western blot analysis; type: functional, cell-based; in short: as §1
[15] = Upregulation of Atg7 level in human NCI-H460 cells expressing CTR5 gene at 3.5 uM measured after 24 hrs by reverse-phase protein array method relative to control; type: functional, cell-based
[16] = target: Serine/threonine-protein kinase mTOR (Homo sapiens) (UniProt P42345); assay: Inhibition of mTOR in human NCI-H460 cells expressing CTR5 gene assessed as upregulation of EIF4E pS09 level; type: cell-based
[17] = Downregulation of p62 level in human NCI-H322 cells at 3 to 5.5 uM measured after 24 hrs by Western blot analysis; type: functional, cell-based; in short: as §1
NCI-H460 [18] = assay: Decrease in mTOR level in human NCI-H460 cells expressing CTR5 gene at 3 to 5.5 uM measured after 24 hrs by Western blot analysis; type: functional, cell-based; in short: as §1
NCI-H460 [19] = assay: Induction of apoptosis in human NCI-H460 cells expressing CTR5 gene assessed as necrotic cells at 5 uM measured after 72 hrs by Annexin V-Cy5/propidium iodide staining-based flow cytometry (reference value: 2.1%); type: functional
NCI-H460 [20] = assay: Induction of apoptosis in human NCI-H460 cells expressing CTR5 gene assessed as necrotic cells at 4 uM measured after 72 hrs by Annexin V-Cy5/propidium iodide staining-based flow cytometry (reference value: 0.9%); type: functional
NCI-H460 [21] = assay: Induction of apoptosis in human NCI-H460 cells expressing CTR5 gene assessed as viable cells at 20 uM measured after 72 hrs by Annexin V-Cy5/propidium iodide staining-based flow cytometry (reference value: 94.6%); type: functional; settings: NCI-H460, 72 h, read-out: Activity
[22] = Downregulation of p62 level in human NCI-H460 cells expressing CTR5 gene at 3 to 5.5 uM measured after 24 hrs by Western blot analysis; type: functional, cell-based; in short: as §1
NCI-H460 [23] = assay: Induction of apoptosis in human NCI-H460 cells expressing CTR5 gene assessed as late apoptotic cells at 20 uM measured after 72 hrs by Annexin V-Cy5/propidium iodide staining-based flow cytometry (reference value: 2.7%); type: functional
[24] = Downregulation of Mcl1 long isoform protein expression in human NCI-H460 cells expressing CTR5 gene at 3 to 4.5 uM measured after 24 hrs by Western blot analysis; type: functional, cell-based; in short: as §1
NCI-H460 [25] = assay: Induction of apoptosis in human NCI-H460 cells expressing CTR5 gene assessed as early apoptotic cells at 20 uM measured after 72 hrs by Annexin V-Cy5/propidium iodide staining-based flow cytometry (reference value: 1.8%); type: functional
NCI-H460 [26] = assay: Induction of apoptosis in human NCI-H460 cells expressing CTR5 gene assessed as early apoptotic cells at 4 uM measured after 72 hrs by Annexin V-Cy5/propidium iodide staining-based flow cytometry (reference value: 1.8%); type: functional
NCI-H460 [27] = assay: Induction of apoptosis in human NCI-H460 cells expressing CTR5 gene assessed as late apoptotic cells at 4 uM measured after 72 hrs in presence of autophagy inhibitor chloroquine by Annexin V-Cy5/propidium iodide staining-based flow cytometry (reference value: 2.7%); type: functional

C=C(C)[C@@H]1CC[C@]2(C)[C@H](C[C@@H](F)C34OC(=O)[C@@]5(CC[C@@H](C)[C@H](C)[C@@H]35)CC[C@]42C)[C@@]1(C)CCC(=O)NCCC
pIC50 [1]: 5.59
Activity [2]: 10.7%
Activity (NCI-H460 [3]): Active
Activity (NCI-H460 [4]): 29%
Activity (NCI-H460 [5]): Dose-dependent effect
Activity (NCI-H460 [6]): Active
inhibition [7]: 8.4%
Activity (NCI-H322): Dose-dependent effect
Activity (NCI-H460 [8]): 88.6%
Activity (NCI-H460 [9]): 7.6%
Activity (NCI-H460 [10]): Active
viability at 4 µM (NCI-H460 [11]): 77.4%
Activity (NCI-H460 [12]): 13.4%
Activity (NCI-H460 [13]): 3.6%
Activity (NCI-H460 [14]): Active
Activity [15]: 4.5%
inhibition [16]: Active
Activity [17]: Active
Activity (NCI-H460 [18]): Active
Activity (NCI-H460 [19]): 5%
Activity (NCI-H460 [20]): 3.6%
viability at 20 µM (NCI-H460 [21]): 94.3%
Activity [22]: Active
Activity (NCI-H460 [23]): 2%
Activity [24]: Dose-dependent effect
Activity (NCI-H460 [25]): 2.8%
Activity (NCI-H460 [26]): 7.6%
Activity (NCI-H460 [27]): 11.5%
